Activity calls are given as the source filed them. The rule behind the calls is not given here.
How the values were obtained:
[1] = molecular target: T1, Nucleotide-binding oligomerization domain-containing protein 1 (Homo sapiens) (UniProt Q9Y239); assay: Agonist activity at human NOD1 receptor expressed in HEK-Blue reporter cells at 10 uM after 48 hrs by SEAP reporter gene assay; assay type: cell-based
T1 sequence (whole entry): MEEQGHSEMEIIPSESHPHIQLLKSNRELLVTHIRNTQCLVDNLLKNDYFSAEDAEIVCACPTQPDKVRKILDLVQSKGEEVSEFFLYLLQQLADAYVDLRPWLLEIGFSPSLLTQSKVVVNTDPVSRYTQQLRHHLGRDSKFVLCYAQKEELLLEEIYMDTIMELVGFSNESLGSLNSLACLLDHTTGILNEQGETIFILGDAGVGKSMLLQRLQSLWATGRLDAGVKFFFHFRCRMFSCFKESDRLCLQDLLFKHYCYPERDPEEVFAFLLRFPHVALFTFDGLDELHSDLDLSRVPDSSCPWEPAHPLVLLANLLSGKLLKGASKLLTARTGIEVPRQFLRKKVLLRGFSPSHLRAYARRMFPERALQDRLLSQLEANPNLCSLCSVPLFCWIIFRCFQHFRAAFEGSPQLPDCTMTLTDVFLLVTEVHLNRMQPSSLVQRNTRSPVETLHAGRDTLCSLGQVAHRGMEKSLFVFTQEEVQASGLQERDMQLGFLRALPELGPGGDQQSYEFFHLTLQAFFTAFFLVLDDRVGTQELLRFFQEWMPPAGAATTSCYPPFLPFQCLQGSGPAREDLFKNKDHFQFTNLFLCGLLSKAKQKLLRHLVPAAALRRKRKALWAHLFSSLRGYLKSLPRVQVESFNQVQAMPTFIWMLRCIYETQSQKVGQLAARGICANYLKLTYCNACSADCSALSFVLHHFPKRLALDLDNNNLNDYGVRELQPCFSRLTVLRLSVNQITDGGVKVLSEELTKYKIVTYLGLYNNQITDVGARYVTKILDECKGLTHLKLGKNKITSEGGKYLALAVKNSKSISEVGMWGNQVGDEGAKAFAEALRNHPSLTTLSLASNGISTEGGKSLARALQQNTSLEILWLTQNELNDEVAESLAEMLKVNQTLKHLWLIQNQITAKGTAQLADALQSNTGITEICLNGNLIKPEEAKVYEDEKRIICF
Procedure, shortened: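 HEK293 cells cotransfected with human NOD1 and an NF-κB/AP-1-inducible SEAP reporter, exposed to compounds at 10 μM for 48 h. SEAP is read at 650 nm with QUANTI-Blue. Diaminopimelic acid derivatives serve as NOD1 positive controls. Dunnett's test is used versus untreated cells.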

[2] = molecular target: NACHT, LRR and PYD domains-containing protein 3 (Homo sapiens, UniProt Q96P20); assay: Agonist activity at NLRP3 in human […] cells assessed as induction of LPS-induced IL-1beta secretion by HEK-Blue reporter cell based assay
Sequence of NACHT, LRR and PYD domains-containing protein 3 (Q96P20 whole entry, the tested form may be a part): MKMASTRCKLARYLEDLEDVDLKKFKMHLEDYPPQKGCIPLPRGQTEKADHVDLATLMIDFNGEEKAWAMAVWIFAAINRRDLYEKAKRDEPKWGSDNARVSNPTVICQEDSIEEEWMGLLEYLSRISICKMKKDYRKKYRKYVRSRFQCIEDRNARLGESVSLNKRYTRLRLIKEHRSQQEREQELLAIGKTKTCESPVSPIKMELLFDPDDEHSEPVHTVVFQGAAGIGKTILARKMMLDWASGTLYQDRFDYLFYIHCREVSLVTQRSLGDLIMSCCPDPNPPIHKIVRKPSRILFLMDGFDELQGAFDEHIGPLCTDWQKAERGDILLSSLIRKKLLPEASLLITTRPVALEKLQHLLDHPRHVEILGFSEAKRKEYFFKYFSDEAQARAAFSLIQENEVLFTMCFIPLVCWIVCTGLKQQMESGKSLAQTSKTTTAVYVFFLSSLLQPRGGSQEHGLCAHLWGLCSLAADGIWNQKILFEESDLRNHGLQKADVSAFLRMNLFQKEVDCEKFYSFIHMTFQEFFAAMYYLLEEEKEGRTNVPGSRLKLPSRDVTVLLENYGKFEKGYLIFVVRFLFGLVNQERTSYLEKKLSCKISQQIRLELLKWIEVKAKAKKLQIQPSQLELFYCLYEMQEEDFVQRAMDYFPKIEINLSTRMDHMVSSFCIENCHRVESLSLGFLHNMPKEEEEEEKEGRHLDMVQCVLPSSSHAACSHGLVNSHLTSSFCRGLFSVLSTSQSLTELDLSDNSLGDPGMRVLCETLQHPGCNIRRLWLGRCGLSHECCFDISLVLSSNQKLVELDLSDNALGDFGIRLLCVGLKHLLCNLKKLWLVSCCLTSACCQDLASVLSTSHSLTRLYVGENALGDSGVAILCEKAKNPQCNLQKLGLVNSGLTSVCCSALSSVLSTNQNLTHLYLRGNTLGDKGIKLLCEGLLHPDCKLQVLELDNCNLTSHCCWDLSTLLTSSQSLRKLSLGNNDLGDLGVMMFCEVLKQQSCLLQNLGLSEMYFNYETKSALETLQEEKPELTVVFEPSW
Procedure, shortened: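 THP1-Null cells stimulated with compounds; mature IL-1β released is detected with HEK-Blue IL-1β cells through SEAP reporter activity in the supernatant, read colorimetrically with QUANTI-Blue. ATP serves as positive standard. Untreated HEK-Blue IL-1β cells serve as negative control; comparison by ANOVA with Dunnett's test.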

[3] = molecular target: Nucleotide-binding oligomerization domain-containing protein 2 (Homo sapiens) (UniProt Q9HC29); assay: Agonist activity at human NOD2 receptor expressed in mouse Raw-Blue reporter cells at 10 uM after 48 hrs in presence of gefitinib by SEAP reporter gene assay; assay type: cell-based
Sequence of Nucleotide-binding oligomerization domain-containing protein 2 (Homo sapiens) (Q9HC29 whole entry, the tested form may be a part): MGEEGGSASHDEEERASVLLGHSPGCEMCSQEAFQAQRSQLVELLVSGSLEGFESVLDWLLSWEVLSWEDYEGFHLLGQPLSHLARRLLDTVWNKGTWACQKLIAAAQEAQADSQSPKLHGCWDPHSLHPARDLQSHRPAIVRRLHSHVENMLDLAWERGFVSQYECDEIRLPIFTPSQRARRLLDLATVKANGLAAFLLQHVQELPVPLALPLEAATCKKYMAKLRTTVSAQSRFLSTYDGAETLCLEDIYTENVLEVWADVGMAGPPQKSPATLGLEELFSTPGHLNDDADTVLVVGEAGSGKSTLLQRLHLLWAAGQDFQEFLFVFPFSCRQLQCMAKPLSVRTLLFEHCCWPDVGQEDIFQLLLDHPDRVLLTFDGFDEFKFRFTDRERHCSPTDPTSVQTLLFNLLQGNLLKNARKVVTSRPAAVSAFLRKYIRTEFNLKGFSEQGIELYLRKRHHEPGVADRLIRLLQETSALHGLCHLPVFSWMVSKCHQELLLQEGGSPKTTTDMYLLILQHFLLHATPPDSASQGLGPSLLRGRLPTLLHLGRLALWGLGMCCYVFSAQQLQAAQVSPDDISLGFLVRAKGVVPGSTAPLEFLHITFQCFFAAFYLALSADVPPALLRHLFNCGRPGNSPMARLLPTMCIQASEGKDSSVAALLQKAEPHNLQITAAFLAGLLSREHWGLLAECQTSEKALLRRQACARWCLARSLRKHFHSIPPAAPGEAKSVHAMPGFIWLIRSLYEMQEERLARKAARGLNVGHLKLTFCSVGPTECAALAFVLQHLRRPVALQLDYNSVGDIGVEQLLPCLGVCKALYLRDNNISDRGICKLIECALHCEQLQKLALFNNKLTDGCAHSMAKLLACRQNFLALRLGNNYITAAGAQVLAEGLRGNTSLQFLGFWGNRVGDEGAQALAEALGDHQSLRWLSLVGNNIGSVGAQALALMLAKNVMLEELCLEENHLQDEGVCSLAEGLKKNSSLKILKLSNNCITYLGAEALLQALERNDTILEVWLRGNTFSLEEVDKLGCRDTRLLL

Oryctolagus cuniculus [4] = assay: Pyrogenic activity in Chinchilla rabbit assessed as change in maximum body temperature at 100 nmol/kg, iv using micellar foemulation measured at 30 mins time intervals; assay type: toxicity, organism-based; conditions: in vivo, 0.5 h
Procedure, shortened: (§1)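 Standard rabbit pyrogenicity test, three animals per group, iv or modified sc application of free (micellar) or liposomal formulations. Maximum temperature rise (+ΔTmax) summed per group; sum below 1.1 °C classed as nonpyrogenic. Temperature followed a further 24 h for delayed pyrogenicity.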

Oryctolagus cuniculus [5] = assay: Pyrogenic activity in New Zealand albino rabbit assessed as change in maximum body temperature at 25 ug/kg, sc using liposomal formulation measured at 30 mins time intervals for 9 to 24 hrs (reference value: 0.2 degC); assay type: organism-based; conditions: in vivo, 0.025 mg/kg
[6] = molecular target: Nucleotide-binding oligomerization domain-containing protein 2 (Homo sapiens) (UniProt Q9HC29); assay: Agonist activity at human NOD2 receptor expressed in mouse Raw-Blue reporter cells at 10 uM after 24 hrs in presence of GSK717 by SEAP reporter gene assay
Mus musculus [7] = assay: Toxicity in BALB/c mouse assessed as irritation at site of drug application administered id loaded in rOspA proteoliposomes; conditions: in vivo, other
Procedure, shortened: (§2)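 Female BALB/c mice immunized id with rOspA metallochelation proteoliposomes carrying the adjuvant, prime and boost 14 days apart; injection sites inspected for irritation or local reactions.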

Mus musculus [8] = assay: Adjuvant activity in OspA immunized BALB/c mouse assessed as induction of total IgG1 antibody production administered id loaded in rOspA proteoliposomes measured 14 days after boost immunization by ELISA; assay type: functional
Procedure, shortened: (§3)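 Female BALB/c mice, 6−8 weeks, five per group, immunized id with His-tagged rOspA (endotoxin below 2.5 EU/mg) on metallochelation liposomes (EPC/POPG/DOGS-NTA-Ni/adjuvant 71:19:5:5), 20 μg rOspA per dose; boost 14 days after prime. Pooled sera taken 14 days post-boost, run in duplicate by ELISA on 100 ng/well tag-free rOspA, diluted 1:1000–1:32000; reported as mean OD490 ± SD at 1:8000.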

[9] = molecular target: Nucleotide-binding oligomerization domain-containing protein 2 (Homo sapiens) (UniProt Q9HC29); assay: Agonist activity at human NOD2 receptor expressed in mouse Raw-Blue reporter cells at 10 uM after 48 hrs by SEAP reporter gene assay; assay type: cell-based
Procedure, shortened: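 RAW 264.7-derived RAW-Blue cells carrying an NF-κB/AP-1-inducible SEAP reporter, exposed to compounds at 10 μM for 48 h. Colorimetric SEAP read-out at 650 nm. MDP serves as positive control. ANOVA with Dunnett's test versus untreated cells and versus MDP.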

Mus musculus [10] = assay: Immuno-stimulatory activity in ICR mouse assessed as induction of GM-progenitor cell proliferation in serum at […], sc using liposomal formulation measured after 6 hrs; assay type: functional, organism-based
Procedure, shortened: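 Female ICR mice, 3 months old, four per group, given liposomal preparations sc at 100 nmol per dose in 200 μL. Serum collected 6 h later and added to cultured granulocyte–monocyte progenitors. GM-CFU colonies counted, with serum-free cells as baseline. Dunnett's test is used versus the infusion-solution control.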

Mus musculus [11] = assay: Adjuvant activity in OspA immunized BALB/c mouse assessed as induction of total Ig antibody production administered id loaded in rOspA proteoliposomes measured 14 days after boost immunization by ELISA; assay type: functional; procedure, shortened: as §3
Mus musculus [12] = assay: Toxicity in BALB/c mouse assessed as local reactions at site of drug application administered id loaded in rOspA proteoliposomes; conditions: in vivo, other; procedure, shortened: as §2
[13] = Solubility of the compound in ethanol; assay type: physicochemical
Oryctolagus cuniculus [14] = assay: Toxicity in Chinchilla rabbit assessed as behavioral changes at 100 nmol/kg, iv using micellar formulation measured up to 2 months post dose; assay type: organism-based; conditions: in vivo
[15] = Solubility of the compound in PBS; assay type: physicochemical; conditions: buffer
Oryctolagus cuniculus [16] = assay: Pyrogenic activity in New Zealand albino rabbit assessed as change in maximum body temperature at 100 nmol/kg, sc using liposomal formulation measured at 30 mins time intervals for 9 to 24 hrs (reference value: 0.2 degC); assay type: toxicity, organism-based; conditions: in vivo; procedure, shortened: as §1
Oryctolagus cuniculus [17] = assay: Toxicity in New Zealand albino rabbit assessed as necrosis at site of application at 100 nmol/kg, sc using liposomal formulation measured up to 2 months post dose; assay type: organism-based; conditions: in vivo
Oryctolagus cuniculus [18] = assay: Toxicity in Chinchilla rabbit assessed as skin irritation at 100 nmol/kg, iv using micellar formulation measured up to 2 months post dose; assay type: organism-based; conditions: in vivo
Oryctolagus cuniculus [19] = assay: Toxicity in New Zealand albino rabbit assessed as behavioral changes at 100 nmol/kg, sc using liposomal formulation measured up to 2 months post dose; assay type: organism-based; conditions: in vivo
Oryctolagus cuniculus [20] = assay: Toxicity in Chinchilla rabbit assessed as necrosis at site of application at 100 nmol/kg, iv using micellar formulation measured up to 2 months post dose; assay type: organism-based; conditions: in vivo
Oryctolagus cuniculus [21] = assay: Toxicity in Chinchilla rabbit assessed as weight loss at 100 nmol/kg, iv using micellar formulation measured up to 2 months post dose; assay type: organism-based; conditions: in vivo
Oryctolagus cuniculus [22] = assay: Toxicity in New Zealand albino rabbit assessed as weight loss at 100 nmol/kg, sc using liposomal formulation measured up to 2 months post dose; assay type: organism-based; conditions: in vivo
Oryctolagus cuniculus [23] = assay: Toxicity in New Zealand albino rabbit assessed as skin irritation at 100 nmol/kg, sc using liposomal formulation measured up to 2 months post dose; assay type: organism-based; conditions: in vivo
[24] = Solubility of the compound in DMSO; assay type: physicochemical
Mus musculus [25] = assay: Adjuvant activity in OspA immunized BALB/c mouse assessed as induction of total IgG2a antibody production administered id loaded in rOspA proteoliposomes measured 14 days after boost immunization by ELISA; assay type: functional; procedure, shortened: as §3

SMILES	Activity [1]	Activity [2]	Activity [3]	deltaT (Oryctolagus cuniculus [4])	Activity [6]	Activity (Mus musculus [7])	Activity (Mus musculus [8])	Activity [9]	Activity (Mus musculus [10])	Activity (Mus musculus [11])	Activity (Mus musculus [12])	Activity (Oryctolagus cuniculus [14])	deltaT (Oryctolagus cuniculus [16])	Activity (Oryctolagus cuniculus [17])	Activity (Oryctolagus cuniculus [18])	Activity (Oryctolagus cuniculus [19])	Activity (Oryctolagus cuniculus [20])	Activity (Oryctolagus cuniculus [21])	Activity (Oryctolagus cuniculus [22])	Activity (Oryctolagus cuniculus [23])	other results
CC(=O)N[C@H]1C(O)O[C@H](CO)[C@@H](O)[C@@H]1O[C@H](C)C(=O)N[C@@H](C)C(=O)N[C@H](CCC(=O)O)C(N)=O (stereo partly drawn) [MURAMYL DIPEPTIDE]	inactive	Active	inactive	2.9 °C	inactive	Non-Toxic	Active	Active	Active	Active	Non-Toxic										deltaT (Oryctolagus cuniculus [5]): 2.7 °C
CCCCCCCCCCCCCCC(CCCCCCCCCCCCCC)C(=O)N[C@H]1[C@H](O[C@H]2[C@H](OCC(=O)N[C@@H](CC)C(=O)N[C@H](CCC(=O)O)C(N)=O)[C@@H](NC(C)=O)C(O)O[C@@H]2CO)O[C@H](CO)[C@@H](O)[C@@H]1O (stereo partly drawn)	inactive	Active	inactive	0.7 °C	inactive			Active	inactive			Non-Toxic	0.5 °C	Non-Toxic	Non-Toxic	Non-Toxic	Non-Toxic	Non-Toxic	Non-Toxic	Non-Toxic	solubility [13]: Insoluble; solubility [15]: Soluble; solubility [24]: Soluble
CCCCCCCCCCCCCCC(CCCCCCCCCCCCCC)C(=O)NCCCC[C@H](NC(=O)CC[C@@H](NC(=O)[C@H](CC)NC(=O)CO[C@H]1[C@H](O)[C@@H](CO)OC(O)[C@@H]1NC(C)=O)C(N)=O)C(=O)O (stereo partly drawn)	inactive	Active	inactive	0.7 °C	inactive	Non-Toxic	Active	Active	Active	Active	Non-Toxic	Non-Toxic	0.6 °C	Non-Toxic	Non-Toxic	Non-Toxic	Non-Toxic	Non-Toxic	Non-Toxic	Non-Toxic	Activity (Mus musculus [25]): Active
CCCCCCCCCCCCCCCCCC(=O)NCCCC[C@H](NC(=O)CC[C@@H](NC(=O)[C@H](CC)NC(=O)CO[C@H]1[C@H](O[C@@H]2O[C@H](CO)[C@@H](O)[C@H](O)[C@H]2NC(C)=O)[C@@H](CO)OC(O)[C@@H]1NC(C)=O)C(N)=O)C(=O)O (stereo partly drawn)	inactive	Active	inactive	0.5 °C	inactive			Active	Active			Non-Toxic	0.4 °C	Non-Toxic	Non-Toxic	Non-Toxic	Non-Toxic	Non-Toxic	Non-Toxic	Non-Toxic	

From ChEMBL document CHEMBL4024746, “Nonpyrogenic Molecular Adjuvants Based on norAbu-Muramyldipeptide and norAbu-Glucosaminyl Muramyldipeptide: Synthesis, Molecular Mechanisms of Action, and Biological Activities in Vitro and in Vivo” (J Med Chem, 2017)
